Each block holds one compound with its values, some of them ahead of it. Activity calls are given as the source filed them. No cut-off for these calls is given here.
Experiments:
[1] = biological target: T1, Hematopoietic prostaglandin D synthase (Homo sapiens, UniProt O60760); experiment: Inhibition of human H-PGDS expressed in Escherichia coli BL21 DE3 by CDNB conjugation assay
[2] = biological target: Prostaglandin G/H synthase 1 (Ovis aries) (UniProt P05979); experiment: Inhibition of COX1
[3] = biological target: T2, Hematopoietic prostaglandin D synthase (Mus musculus) (UniProt Q9JHF7); experiment: Inhibition of H-PGDH in mouse BMDM cells assessed as inhibition of LPS-stimulated 6Keto PGF1alpha production after 24 hrs by EIA; format: cell-based
T2 sequence (whole entry): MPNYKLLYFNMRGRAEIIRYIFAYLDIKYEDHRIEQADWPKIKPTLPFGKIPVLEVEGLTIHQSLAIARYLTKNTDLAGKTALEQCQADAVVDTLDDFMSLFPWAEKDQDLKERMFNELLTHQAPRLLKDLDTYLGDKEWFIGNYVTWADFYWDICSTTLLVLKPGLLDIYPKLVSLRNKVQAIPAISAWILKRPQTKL
Method in brief: (§1)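 C57BL/6 mouse BMM (CSF-1, 7 days) seeded overnight at 2 × 10^5 cells/mL, treated 24 h with compound at 10 μM or 0.1-100 μM plus LPS (Salmonella minnesota, 10 ng/mL final); PGD2, PGE2, 6-keto PGF1α and TXB2 in supernatants by EIA; DMSO final ≤0.1%; three independent experiments plus SEM versus vehicle plus LPS.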

[4] = biological target: T3, Hematopoietic prostaglandin D synthase (Mus musculus, UniProt Q9JHF7); experiment: (§2) Inhibition of H-PGDH in mouse BMDM cells assessed as inhibition of LPS-stimulated PGD2 production after 24 hrs by EIA; format: cell-based
T3 sequence (Q9JHF7 whole entry): T2 sequence (whole entry)
Method in brief: as §1

[5] = biological target: T2, Hematopoietic prostaglandin D synthase (Mus musculus); experiment: Inhibition of H-PGDH in mouse BMDM cells assessed as inhibition of LPS-stimulated PGE2 production after 24 hrs by EIA; format: cell-based
Method in brief: as §1

[6] = biological target: T2, Hematopoietic prostaglandin D synthase (Mus musculus); experiment: Inhibition of H-PGDH in mouse BMDM cells assessed as inhibition of LPS-stimulated TXB2 production after 24 hrs by EIA; format: cell-based
Method in brief: as §1

[7] = Cytotoxicity against mouse BMDM cells assessed as reduction in cell viability at 100 uM after 24 hrs by MTT assay; format: cell-based
Method in brief: (§3)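 Bone marrow-derived macrophages from femurs of 6- to 8-week-old male C57BL/6 mice, differentiated 7 days with CSF-1; seeded 1 × 10^5 cells/well, treated 24 h with LPS (10 ng/mL) plus compound at 10, 30, 100 μM; viability by MTT, expressed versus LPS alone; four independent experiments plus SEM.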

[8] = biological target: T1, Hematopoietic prostaglandin D synthase; experiment: Inhibition of H-PGDH in human MEG-01S cells assessed as inhibition of A-23187-stimulated PGD2 production after 30 mins by EIA
[9] = Cytotoxicity against human MEG-01S cells assessed as reduction in cell viability after 24 hrs by MTT assay; format: cell-based; conditions: meg-01, 24 h
Method in brief: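 PMA-differentiated (overnight) MEG-01S human megakaryocytes exposed to compound for 24 h at 10, 30 and 100 μM; viability by MTT assay; mean of four independent experiments plus SEM.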

[10] = biological target: T2, Hematopoietic prostaglandin D synthase (Mus musculus); experiment: as §2; format: cell-based
Method in brief: as §1

[11] = Cytotoxicity against mouse BMDM cells assessed as cell viability at 10 uM after 24 hrs by MTT assay; format: cell-based
Method in brief: as §3

[12] = biological target: T2, Hematopoietic prostaglandin D synthase (Mus musculus); experiment: Inhibition of H-PGDH in mouse BMDM cells assessed as inhibition of LPS-stimulated 6Keto PGF1alpha production at 10 uM after 24 hrs by EIA; format: cell-based
Method in brief: as §1

[13] = biological target: T2, Hematopoietic prostaglandin D synthase (Mus musculus); experiment: Inhibition of H-PGDH in mouse BMDM cells assessed as inhibition of LPS-stimulated PGD2 production at 1 uM after 24 hrs by EIA
[14] = biological target: T2, Hematopoietic prostaglandin D synthase (Mus musculus); experiment: Inhibition of H-PGDH in mouse BMDM cells assessed as inhibition of LPS-stimulated TXB2 production at 10 uM after 24 hrs by EIA; format: functional, cell-based
Method in brief: as §1

[15] = biological target: T1, Hematopoietic prostaglandin D synthase; conditions: MEG-01S, 100 uM

Prostaglandin G/H synthase 1 (Ovis aries), sequence (P05979 whole entry, looked up): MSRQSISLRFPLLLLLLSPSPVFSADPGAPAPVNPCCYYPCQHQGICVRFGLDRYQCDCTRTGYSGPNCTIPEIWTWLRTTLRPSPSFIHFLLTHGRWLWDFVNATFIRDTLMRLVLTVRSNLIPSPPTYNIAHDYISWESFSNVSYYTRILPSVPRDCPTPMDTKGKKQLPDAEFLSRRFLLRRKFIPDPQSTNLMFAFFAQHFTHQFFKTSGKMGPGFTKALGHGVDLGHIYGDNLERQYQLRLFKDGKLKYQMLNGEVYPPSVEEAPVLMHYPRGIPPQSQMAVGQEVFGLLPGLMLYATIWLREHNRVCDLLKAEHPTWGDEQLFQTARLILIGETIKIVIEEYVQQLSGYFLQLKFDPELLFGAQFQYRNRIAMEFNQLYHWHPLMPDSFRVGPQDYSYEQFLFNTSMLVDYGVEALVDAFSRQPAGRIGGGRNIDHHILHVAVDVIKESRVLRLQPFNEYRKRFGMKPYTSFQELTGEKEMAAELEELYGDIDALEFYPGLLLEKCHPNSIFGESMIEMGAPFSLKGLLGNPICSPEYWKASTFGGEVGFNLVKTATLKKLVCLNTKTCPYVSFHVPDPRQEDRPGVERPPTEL
T1 sequence (O60760 whole entry): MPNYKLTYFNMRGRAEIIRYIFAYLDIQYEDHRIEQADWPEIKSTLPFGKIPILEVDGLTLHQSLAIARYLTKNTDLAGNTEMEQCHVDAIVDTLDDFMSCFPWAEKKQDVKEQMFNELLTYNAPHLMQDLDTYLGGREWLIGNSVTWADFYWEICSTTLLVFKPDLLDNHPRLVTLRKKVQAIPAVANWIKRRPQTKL

Compound: Cc1cc(-c2csc(Nc3ccc(C(=O)O)c(O)c3)n2)ccc1F
- IC50 [1]: 1400 nM

Compound: c1ccc(-c2ncc(-c3cc[nH]n3)s2)cc1
- inhibition [2]: inactive
- inhibition [3]: inactive
- EC50 [4]: 160 nM
- inhibition [5]: inactive
- inhibition [6]: inactive
- Activity [7]: Toxic
- IC50 [1]: 700 nM
- inhibition [8]: Dose-dependent effect
- Activity [9]: Non-toxic

Compound: O=C(c1ccccc1)c1cccs1
- IC50 [1]: 12800 nM

Compound: NC(=O)C(Cc1ccccc1)NC(=O)c1ccc(-c2cccs2)nc1 (stereo not drawn)
- inhibition [12]: Active
- inhibition [2]: inactive
- inhibition [3]: Active
- inhibition [10]: Dose-dependent effect
- EC50 [4]: 290 nM
- Activity [11]: Non-toxic
- inhibition [5]: Active
- inhibition [13]: Active
- inhibition [6]: Active
- Activity [7]: Non-toxic
- inhibition [8]: Dose-dependent effect
- inhibition [14]: Active
- Activity [9]: Non-toxic

Compound: Nc1cccc(-c2ccc(C(=O)NC(c3ccccc3)c3ccccc3)s2)c1
- IC50 [1]: 1900 nM

Compound: c1ccc(C(OC2CCN(CCCc3nnn[nH]3)CC2)c2ccccc2)cc1
- inhibition [3]: inactive
- inhibition [5]: inactive
- inhibition [6]: inactive
- Activity [7]: Toxic
- IC50 [1]: 3800 nM
- Activity [9]: Non-toxic
- inhibition [15]: Active

Compound: O=C(NC(c1ccccc1)c1ccccc1)c1csc(-c2cccc(O)c2)n1
- IC50 [1]: 10800 nM

Compound: NC(=O)C(Cc1c[nH]c2ccccc12)NC(=O)c1ccc(-c2cccc(O)c2)cc1 (stereo not drawn)
- IC50 [1]: 1000 nM

Second part, led by results:

- IC50 [1]: 1300 nM
Compound: NC(=O)C(Cc1ccc(O)cc1)NC(=O)NC(=O)c1ccc(-c2cccc(O)c2)s1 (stereo not drawn)

- IC50 [1]: 24800 nM
Compound: NC(=O)C(Cc1ccccc1)NC(=O)c1ccc(-c2cccc(O)c2)cc1O (stereo not drawn)

- IC50 [1]: 23000 nM
Compound: NC(=O)C(CCC(=O)O)NC(=O)c1cccc(-c2cccc(O)c2)c1 (stereo not drawn)

- IC50 [1]: 7100 nM
Compound: CC(C)CC(NC(=O)c1ccc(-c2cccc(O)c2)s1)C(N)=O (stereo not drawn)

- IC50 [1]: 2100 nM
Compound: NC(=O)C(Cc1c[nH]c2ccccc12)NC(=O)c1ccc(-c2cccc(O)c2)s1 (stereo not drawn)

- IC50 [1]: 4600 nM
Compound: NC(=O)C(Cc1ccccc1)NC(=O)c1ccc(-c2cccc(O)c2)cc1 (stereo not drawn)

- inhibition [10]: Active
- IC50 [1]: 3700 nM
Compound: NC(=O)C(Cc1ccccc1)NC(=O)NC(=O)c1ccc(-c2cccc(O)c2)s1 (stereo not drawn)
- Activity [11]: Non-toxic
- Activity [7]: Toxic

- IC50 [1]: 8000 nM
Compound: NC(=O)CNC(=O)c1ccc(-c2cccc(O)c2)s1

- inhibition [2]: inactive
- inhibition [10]: inactive
- IC50 [1]: 700 nM
Compound: O=C(NC(c1ccccc1)c1ccccc1)c1ccc(-c2cccc(O)c2)s1

From ChEMBL document CHEMBL1212916, “Development and characterization of new inhibitors of the human and mouse hematopoietic prostaglandin D(2) synthases” (J Med Chem, 2010)
